# Assays:
# [1] = tested on: RAS- or RAF-mutant FDG-PET-avid tumors; assay: FDG-PET pharmacodynamic; type: in vivo, human; details: Cycle 1 Day 10–14 (on drug); 60-mg (21/7) MTD; 8 of 17
# [2] = tested on: phosphorylation of ERK1/2 in cell lines harboring KRAS or BRAF mutations; details: cited from earlier work
# [3] = tested on: advanced solid tumors; assay: Tumor response by RECIST; type: in vivo, human; details: for partial responses (PRs): melanoma patients
# Method in brief: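 Oral test compound was given once daily at 60 mg (21/7) or 100 mg (14/14) in 28-day cycles. Patients with measurable lesions had CT at screening and about every 8 weeks, assessed by RECIST. CR/PR was confirmed 4 weeks after first documentation. Archival tissue was typed for BRAF V600, NRAS Q61 and KRAS G12/13 mutations. Responses were summarized as frequency counts and percentages.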
# [4] = tested on: patients with advanced solid tumors; details: in vivo
# [5] = tested on: patients with advanced solid tumors; assay: Phase Ia dose escalation/expansion: safety, DLT, MTD, adverse events; details: oral once daily
# [6] = Plasma pharmacokinetics; type: in vivo, human; details: for half-life: human, plasma; for CL/F apparent plasma clearance: steady state, geometric mean (%CV)
# Method in brief: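 Advanced solid tumor patients took oral test compound capsules once daily on 21-day on/7-day off or 14-day on/14-day off schedules in 28-day cycles. Serial plasma was sampled after the first dose (Day 1) and last dose (Day 21 or 14) of Cycle 1, plus pre-dose on Day 1 of later cycles. Analysis was by validated LC-MS/MS with noncompartmental analysis. Racc = Day 21 AUC0–24/Day 1 AUC0–24.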
smiles,measurement,setting,value
O=C(c1ccc(F)c(F)c1Nc1ccc(I)cc1F)N1CC(O)([C@@H]2CCCCN2)C1 [cobimetinib],FDG-PET metabolic response rate,[1],47%
same,effect on ERK1/2 phosphorylation,[2],inhibits the phosphorylation of ERK1/2
same,RECIST responses,[3]; 28 patients with KRAS-mutant colorectal cancer,no responses
same,patients with prolonged stable disease (SD) of five months or greater,[3]; all tumor types,five
same,partial responses (PRs),[3]; 60 mg on the 21/7 dosing schedule,three
same,partial responses (PRs),[3]; 100 mg 14/14 dosing schedule,three
same,duration of stable disease,[3]; patient with adenoid cystic carcinoma,7 months
same,duration of stable disease,[3]; patient with carcinoid,≥ 47 months
same,duration of stable disease,[3]; patient with esophageal tumor,6 months
same,duration of stable disease,[3]; patient with non-small cell lung cancer,13 months
same,median time on cobimetinib of responders,"[3]; seven responders, range 42–721+ days",280 days
same,incidence of edema,[4]; human,34%
same,incidence of treatment-related rash,[4]; human,54%
same,median onset of rash,[4]; human,12 days
same,median rash duration,[4]; human,20 days
same,patients with Grade ≥ 2 central serous retinopathy (CSR),[4]; human,5%
same,"patients with at least one SAE, regardless of causality",[4]; human,42%
same,patients with at least one treatment-related AE,[4]; human,90%
same,patients with dose reductions due to treatment-related rash,[4]; human,4%
same,"patients with gastrointestinal disorder SAEs, regardless of causality",[4]; human,14%
same,patients with treatment-related AEs that led to dose reductions or interruption,[4]; human,25%
same,treatment-related AEs that were Grade 1–2,[4]; human,72%
same,treatment-related rash that was Grade 1 or 2,[4]; human,94%
same,patients who experienced DLTs,[4],four
same,retinal vein occlusion,[4],no reports
same,reversibility of visual adverse events,[4],reversible and resolved within one week
same,symptomatic decreases in LVEF,[4],No events
same,maximum tolerated dose (MTD),[5]; 14/14 dosing schedule,100 mg
same,maximum tolerated dose (MTD),[5]; 21/7 dosing schedule,60 mg
same,exposure vs dose,[6]; from 0.05 mg/kg (approximately 3.5 mg for a 70-kg adult) to 100 mg,dose-proportional
same,half-life,"[6]; oral, 100 mg, t1/2 elimination half-life, 100 mg (14/14), geometric mean (range), n 13",54 h
same,half-life,"[6]; oral, mean terminal half-life, across all doses",49 h
same,half-life,"[6]; oral, terminal half-life, range, across all doses",23 to 80 h
same,median tmax,"[6]; oral, all cohorts",one to three
same,CL/F apparent plasma clearance,"[6]; 60 mg (21/7), n 37",13.8 (61) L/h
same,CL/F apparent plasma clearance,"[6]; 100 mg (14/14), n 18",14.8 (92) L/h

# Reference: PMC6863157 (Investigational new drugs, 2016)
